XBP1 UPR activ – adaptive UPR (XBP1) activation. CHO-XBP1 luciferase reporter, IRE1-XBP1 UPR activation, luminescence; percent of tunicamycin response, DMSO as zero. activation, % at 20 µM. 330,000 tested, 0.33% active. AID 463104;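 active = versus positive control, 20 µM dose yields 30% or more activation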
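incubation = overnight seeding at 37 °C, 6 h compound treatment at 37 °C | assay system = CHO-XBP1 cells stably carrying IRE1-XBP1-driven luciferase reporter | input = 1000 cells per well | detection = luciferase luminescence | dosing = single point, 20 µM final compound, 1% DMSO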
697 NFkB inh – inhibitors of the PMA/ionomycin-induced NF-kB reporter in 697 B cells | 697 B-cell NF-kB luciferase reporter, 16 h | inhibition, % at 4 µM | 330,000 tested, 0.33% active | AID 435022; in the data active = inhibition above about 35%
CHOP inhibitor – blocks CHOP induction under ER stress. inhibition, % at 10 µM. 220,000 tested, 3.8% active. AID 2732. CHO-K1 CHOP-promoter luciferase, tunicamycin-induced, 15-18 h;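 active = compounds that reduced the stress-induced luciferase reporter signal by more than about 70% of percent inhibition, limit read from the data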
UPR CHOP act – apoptotic UPR (CHOP) activation. CHO-CHOP luciferase reporter, luminescence; percent of tunicamycin response over DMSO baseline. activation, % at 10 µM. 330,000 tested, 0.34% active. AID 449763;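 active = at 10 µM dose, activation of 40% or more, normalized to positive control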
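Assay system: CHO-CHOP cells, stable luciferase reporter of PERK-eIF2a-CHOP signalling / Buffer or medium: F12 plus 10% serum / Compound dosing: one dose, 10 µM in 0.5% DMSO / Times: 6 h compound treatment, 37 °C / Technique: luciferase luminescence / Read-out: % reporter activation, DMSO baseline versus tunicamycin full activation / Benchmarks: tunicamycin and DMSO controls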
Jurkat NFkB inh – lowers PMA/ionomycin-induced NF-kB signal in Jurkat cells. 330,000 tested, 0.53% active. PMA/ionomycin-induced NF-kB luciferase reporter, luminescence. AID 435003. inhibition, % at 4 µM; in the data active = inhibition above about 50%
CHOP UPR conf – confirmation of apoptotic unfolded protein response (CHOP) activators. CHO-CHOP cells, CHOP-luciferase reporter luminescence; percent of tunicamycin response, DMSO as zero. shares compounds with UPR CHOP act. 1,000 tested, 64% active. activation, % at 10 µM; in the data active = activation above about 33%
Of the large screens only hits and unclear results are named; the others gave an inactive call (follow-up assays come after a bar, where shown). The full list was thinned out, with hits kept by preference.

Cc1ccc(NC(=O)COc2ccc(/C=N/NC(=O)CSCc3ccccc3)cc2)cc1	none
O=[N+]([O-])c1ccc(S(=O)(=O)N/N=C/c2ccsc2)cc1	none (no result: CHOP inhibitor)
CCOc1cc(/C=N\NC(=O)c2ccc(C)nc2)ccc1OC(=O)c1ccc(F)cc1	none (no result: CHOP inhibitor)
CCCCN(C(=O)COC(=O)c1ccccc1)c1c(N)n(CCC)c(=O)[nH]c1=O	none (no result: CHOP inhibitor)
Cc1cc(NC(=O)c2cccc(C)c2[N+](=O)[O-])no1	none (no result: CHOP inhibitor)
COc1ccc(C(=O)Cn2c(C(=O)/C=C/c3ccccc3)nc3ccccc32)cc1	UPR CHOP act 314 | CHOP UPR conf 348
N#Cc1ccccc1Cn1cc(/C=C/[N+](=O)[O-])c2ccccc21	UPR CHOP act 85 | CHOP UPR conf inactive
O=C(Cc1ccc(Cl)cc1)NCCCNC(=O)c1cccnc1	none (no result: CHOP inhibitor)
O=C(Cn1cc(/C=C\[N+](=O)[O-])c2ccccc21)Nc1ccccc1	UPR CHOP act 61 | CHOP UPR conf 115
CC1(C)CC(=O)C(=Cc2cn(-c3ccccc3)nc2-c2ccccc2)C(=O)C1	UPR CHOP act 89 (no result: CHOP inhibitor) | CHOP UPR conf 184
C=CCc1cccc(/C=N/NC(=O)c2ccccc2OC)c1O	UPR CHOP act 127 | CHOP UPR conf inactive
Oc1c(CN2CCCCC2)cc(Br)c2cccnc12	UPR CHOP act 88 (no result: CHOP inhibitor) | CHOP UPR conf 125
O=C(NCc1ccccn1)c1cc2n(n1)C(C(F)(F)F)CC(c1ccco1)N2 (centres undefined)	none
Cc1ccc(C(=O)Nc2cccc(C(F)(F)F)c2)cc1NC(=O)c1nccn1C	none
CCN(c1nc(N)c(C(=O)N=C(N)N)nc1Cl)C(C)C	none
CC(=O)Nc1ccc(NC(=O)c2nc(S(=O)(=O)Cc3cccc(C)c3)ncc2Cl)cc1	none (no result: CHOP inhibitor)
COc1ccc(C2OC34CCCCC3C(C#N)(C#N)C2(C#N)C(=N)O4)cc1 (centres undefined)	UPR CHOP act 54 | CHOP UPR conf 35
CC(=O)Nc1ccccc1Sc1ccccc1	none
Cc1ccc(NC(=O)c2nc(S(=O)(=O)Cc3ccccc3C)ncc2Cl)cc1C	UPR CHOP act 237 (no result: CHOP inhibitor) | CHOP UPR conf 170
Cc1ccccc1Oc1nc(-c2ccccn2)nc2ccccc12	UPR CHOP act 49 | CHOP UPR conf inactive
COc1cccc(C(=O)NC23CC4CC(CC(C4)C2)C3)c1	none (no result: CHOP inhibitor)
O=C(NC1CCCC1)C(c1ccncc1)N(CCCN1CCOCC1)C(=O)c1ccc(-c2ccccc2)[nH]1 (centres undefined)	none
Oc1c(Cl)cc(CN2CCOCC2)c2cccnc12	UPR CHOP act 134 (no result: CHOP inhibitor) | CHOP UPR conf 128
COCC1CCN(C(=O)c2ccc3oc(Cc4ccc(Cl)cc4)nc3c2)C1 (centres undefined)	none (no result: CHOP inhibitor)
O=C(Nc1ccc2oc(-c3ccncc3)nc2c1)c1ccc([N+](=O)[O-])o1	UPR CHOP act 162 (no result: CHOP inhibitor) | CHOP UPR conf 46
C=CCn1c(SCC(=O)c2ccc(O)c(O)c2)nnc1-c1cccc(Cl)c1	UPR CHOP act 64 (no result: CHOP inhibitor) | CHOP UPR conf inactive
COc1ccc(C(C(=O)NC2CCCCC2)N(Cc2ccco2)C(=O)c2snc(C(N)=O)c2N)cc1 (centres undefined)	none (no result: CHOP inhibitor)
N#CC12COC3(CCCCC3C1(C#N)C#N)OC2=N (centres undefined)	UPR CHOP act 46 | CHOP UPR conf 43
O=C(c1cccs1)N1CCc2ccccc21	none
CCN1CCN(C(C)C(=O)NC2CCCCC2)CC1 (centres undefined)	none
CCc1c(C)sc(NC(=O)c2cccs2)c1C#N	UPR CHOP act 50 | CHOP UPR conf inactive
O=C(CN1CCN(S(=O)(=O)c2ccc(Br)cc2)CC1)c1ccc(O)c(O)c1	UPR CHOP act 61 (no result: CHOP inhibitor) | CHOP UPR conf inactive
O=C1NN(c2cccc(Br)c2)C(=O)/C1=C/c1cccs1	UPR CHOP act 43 | CHOP UPR conf 60
O=C(Nc1cccc(-c2ccc(F)cc2)c1)C1CCCN(Cc2cccnc2)C1 (centres undefined)	none (no result: CHOP inhibitor)
Cc1cccc(C(=O)OCc2cc(=O)oc3c(C)c(C)ccc23)c1O	XBP1 UPR activ 34, UPR CHOP act 43 (no result: CHOP inhibitor) | CHOP UPR conf inactive

Bioassay records from PubChem BioAssay.
